UCH37 inh: human UCH37 deubiquitinating enzyme inhibition. purified proteasome/UCH37, Ub-AMC cleavage fluorescence. inhibition, % (concentration not given with the values). 0.33% of 330,000 active. AID 588478;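 active = mean inhibition over replicate wells above about 20%, limit read from the data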;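 also: 0% = compound-free wells with enzyme and 100% = wells lacking proteasome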
Target sequence (Q9Y5K5 whole entry, looked up): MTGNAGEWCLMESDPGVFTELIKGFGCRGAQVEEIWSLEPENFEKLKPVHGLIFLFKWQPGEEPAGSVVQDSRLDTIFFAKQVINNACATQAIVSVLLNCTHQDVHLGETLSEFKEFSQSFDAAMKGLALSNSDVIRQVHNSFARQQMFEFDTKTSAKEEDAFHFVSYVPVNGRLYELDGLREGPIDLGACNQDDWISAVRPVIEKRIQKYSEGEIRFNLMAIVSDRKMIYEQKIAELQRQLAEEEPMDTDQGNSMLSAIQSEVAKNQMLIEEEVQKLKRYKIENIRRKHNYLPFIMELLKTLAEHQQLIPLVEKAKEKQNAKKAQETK
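Material: human UCH37 enzyme supplied as purified proteasome complex / Amount: 0.15 nM proteasome as dispensed / Buffer or medium: pH 7.4 Tris-HCl (50 mM) with ovalbumin, ATP-MgCl2, DTT / Times: preincubation 30 min, reaction 25 min, room temperature / Technique: AMC fluorescence from Ub-AMC cleavage, excitation 355 nm, emission 460 nm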
PAD4 inh: PAD4 (human) enzyme inhibition; 0.41% of 330,000 active; recombinant PAD4, RCA probe fluorescence polarization; AID 485272; inhibition, % at 6.36 µM;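 active = percent inhibition above a cutoff equal to the mean of all tested compounds plus 3 SD, cut at about 15% in these data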;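 also: 0% = PAD4 with RCA probe and DMSO and 100% = probe without PAD4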
PP5 inh: PP5 (human) phosphatase inhibition | 0.18% of 320,000 active | P53041 | inhibition, % at 6.7 µM | purified PP5c, OMFP substrate fluorescence;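 active = inhibition above the campaign's mean inhibition across all tested compounds plus 3 SD, cut at about 9.5% in these data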;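 also: 0% = DMSO only and 100% = 100 µM cantharidin control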
GSTO1 inh: blocks human GSTO1 in RBBP9 counter-screen; 1.1% of 300,000 active; recombinant GSTO1, activity-based probe fluorescence polarization; inhibition, % at 5.96 µM; P78417;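 active = inhibition above the campaign mean inhibition plus 3 SD, cut at about 35% in these data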;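 also: 0% = GSTO1-1 with DMSO and 100% = wells lacking GSTO1-1 enzyme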
Target sequence (P78417 whole entry, looked up): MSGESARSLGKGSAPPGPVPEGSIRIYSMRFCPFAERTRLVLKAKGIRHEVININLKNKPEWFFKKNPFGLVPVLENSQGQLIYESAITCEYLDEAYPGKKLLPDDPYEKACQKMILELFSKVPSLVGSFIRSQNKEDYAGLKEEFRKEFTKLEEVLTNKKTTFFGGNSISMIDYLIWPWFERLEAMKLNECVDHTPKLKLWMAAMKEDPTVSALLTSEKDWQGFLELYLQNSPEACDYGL
Fh CTSL1 inh: cathepsin L1 inhibition, PFM18AAP counter-screen; recombinant F. hepatica cathepsin L1, Z-Leu-Arg-MCA fluorescence; inhibition, % at 5.96 µM; 0.49% of 300,000 active;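 active = inhibition above the mean of all tested compounds plus 3 SD, set per screening campaign, cut at about 17% in these data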;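 also: 0% = plate median of test compound wells and 100% = 1 µM Z-Phe-Ala-diazomethylketone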
Apaf-1 inh: blocks human Apaf-1 apoptosome activity. reconstituted apoptosome caspase-3 activity, DEVD-Rh110 fluorescence. inhibition, % at 20 µM. 0.71% of 330,000 active; active = inhibition of at least 40% at 20 µM;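 also: plate controls were DMSO wells for no effect and DEVD-CHO caspase inhibitor wells for full effect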
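System: Apoptosome proteins | Medium: Hepes pH 7.5 with detergent and BSA | Also added: Cytochrome c trigger plus (Z-DEVD)2-Rh110 caspase-3 substrate | Incubation: 30 min compound preincubation, 50 min activation, room temperature | Detection: Rhodamine 110 fluorescence at Ex 480/Em 540 nm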
PAD4 FP conf: confirmation of human PAD4 inhibitors; inhibition, % at 6.36 µM; recombinant PAD4, RCA probe fluorescence polarization; 28% of 1,200 active; AID 488796; shares compounds with PAD4 inh;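 active = mean inhibition across replicates above the hit cutoff set by the earlier primary screen, cut at about 15% in these data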;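 also: inhibitors block active-site labeling by the probe so polarization falls; 0% = PAD4 with probe and DMSO and 100% = probe without PAD4 enzyme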
* = called active by the depositor. Most compounds without a hit are left out; they make up all but 2% or so of the library.

How did Oc1c(Br)cc(Br)cc1/C=N/c1nccs1 do in these assays?
PAD4 inh: -2; PP5 inh: 0; Apaf-1 inh: 8

How did O=C1CCCC(O)=C1N=Nc1c(Cl)cc(C(F)(F)F)cc1Cl do in these assays?
UCH37 inh: 11; PAD4 inh: 85*; PP5 inh: -1; GSTO1 inh: 8; Fh CTSL1 inh: 0; Apaf-1 inh: -7; PAD4 FP conf: 0

How did CCOc1cc(N2CCOCC2)c(OCC)cc1NC(=O)COC(=O)c1ccccc1OC(F)F do in these assays?
UCH37 inh: 0; Apaf-1 inh: 5

What do the screens show for `Cc1ccc(CNC(=O)c2ccc(C)c(S(=O)(=O)N3CCCCC3)c2)cc1`?
UCH37 inh: 0; PAD4 inh: 105*; PP5 inh: 0; Apaf-1 inh: 15; PAD4 FP conf: 10

What do the screens show for `CCc1nnc(N/N=C/c2ccc(-c3ccc([N+](=O)[O-])cc3)o2)n1N`?
PAD4 inh: 25*; PP5 inh: 3; GSTO1 inh: 17; Fh CTSL1 inh: 3; Apaf-1 inh: 28; PAD4 FP conf: -4

What do the screens show for `Cc1ccc(C=NNC(=O)c2cccnc2)s1`?
UCH37 inh: 1

How did COC(=O)c1sccc1NC(=O)C1C2C=CC(O2)C1C(=O)O (configuration not stated) do in these assays?
UCH37 inh: 3; PAD4 inh: 2; PP5 inh: 1; GSTO1 inh: -2; Fh CTSL1 inh: 6; Apaf-1 inh: 8

What do the screens show for `Cn1cccc1C=NNC(=O)c1ccc(OC(F)(F)C(F)F)cc1`?
UCH37 inh: 8

Results for CC(NS(=O)(=O)c1ccccc1)C(c1cccs1)N1CCN(c2ccccc2)CC1 (configuration not stated) ?
UCH37 inh: 2; PAD4 inh: 1; PP5 inh: 4; GSTO1 inh: 5; Fh CTSL1 inh: 2; Apaf-1 inh: 11

What do the screens show for `CCN(CC)c1ccc(N=Cc2ccc(N(CC)CC)cc2O)cc1`?
PAD4 inh: 17*; PP5 inh: 3; GSTO1 inh: 57*; Fh CTSL1 inh: -1; Apaf-1 inh: 28; PAD4 FP conf: -3

Results for COc1cc(OC)c(OC)cc1/C=N/NC(=O)c1ccc2nc[nH]c2c1 ?
PAD4 inh: 16*; PP5 inh: -2; GSTO1 inh: -10; Fh CTSL1 inh: 1; Apaf-1 inh: -24; PAD4 FP conf: 1

What do the screens show for `Cn1c(CN2CCOCC2)nnc1SCC(=O)Nc1ccc2c(c1)OCCO2`?
UCH37 inh: 7; PAD4 inh: 42*; PP5 inh: 0; GSTO1 inh: -5; Fh CTSL1 inh: 2; Apaf-1 inh: -3; PAD4 FP conf: 10

What do the screens show for `Cc1ccc(NC(=O)c2cccc(Cl)c2)nc1`?
UCH37 inh: 3; PAD4 inh: -2; PP5 inh: 0; GSTO1 inh: 2; Fh CTSL1 inh: 0; Apaf-1 inh: 6

Results for O=C(NN=Cc1ccc2c(c1)OCO2)c1cccc2ccccc12 ?
UCH37 inh: 2

Results for CC(CC1(O)C(=O)N(Cc2ccccc2)c2ccccc21)=NO (configuration not stated) ?
UCH37 inh: 2

What do the screens show for `O=[N+]([O-])c1ccc(Cl)c(C=NNC(=S)Nc2ccccc2)c1`?
UCH37 inh: 2

Results for CCCc1ccc(-c2cc(C(=O)NN=Cc3ccc([N+](=O)[O-])o3)c3ccccc3n2)cc1 ?
UCH37 inh: 3

What do the screens show for `CC(=O)Nc1ccc(S(=O)(=O)Nc2cccc(C(=O)Nc3ccccc3C(=O)O)c2)cc1`?
UCH37 inh: 7; PAD4 inh: 18*; PP5 inh: 0; GSTO1 inh: -34; Fh CTSL1 inh: -2; Apaf-1 inh: 6; PAD4 FP conf: 3

How did COc1cccc(C=NNC(=O)c2ccncc2)c1OC(=O)c1ccc(Br)cc1 do in these assays?
UCH37 inh: 3

How did Cc1cc(Br)c(OCc2ccc(C(=O)NN=Cc3ccc[nH]3)cc2)c(Br)c1 do in these assays?
UCH37 inh: -30

How did COc1cccc(/C=C2/CN(C)CC3=C2OC(N)=C(C#N)C3c2cccc(OC)c2)c1 (configuration not stated) do in these assays?
UCH37 inh: 2; PAD4 inh: 61*; PP5 inh: 3; GSTO1 inh: 12; Fh CTSL1 inh: 6; Apaf-1 inh: 19; PAD4 FP conf: 13

How did COc1ccc(CC(=O)NN=Cc2cc([N+](=O)[O-])cc(Br)c2O)cc1 do in these assays?
UCH37 inh: 9

How did CCc1ccc(CNc2ccc(N3CCN(C(C)=O)CC3)cc2)cc1 do in these assays?
UCH37 inh: 1; PAD4 inh: 29*; PP5 inh: 4; GSTO1 inh: 29; Fh CTSL1 inh: -2; Apaf-1 inh: 17; PAD4 FP conf: 2

What do the screens show for `CC1=NN(c2ccc(Cl)c(C(=O)O)c2)C(=O)C1`?
UCH37 inh: 5; PAD4 inh: 36*; PP5 inh: 2; GSTO1 inh: 72*; Fh CTSL1 inh: 1; Apaf-1 inh: 8; PAD4 FP conf: -2

Results for CCCCCCCCOc1ccc(C2OC34CCCCC3C(C#N)(C#N)C2(C#N)C(=N)O4)cc1 (configuration not stated) ?
UCH37 inh: -111; PAD4 inh: 16*; PP5 inh: 0; GSTO1 inh: 14; Fh CTSL1 inh: 4; Apaf-1 inh: 8; PAD4 FP conf: 9

How did O=C(OCn1ncc(Cl)c(Cl)c1=O)c1cccc(C(F)(F)F)c1 do in these assays?
UCH37 inh: 2; PAD4 inh: 32*; PP5 inh: 1; GSTO1 inh: 21; Fh CTSL1 inh: -1; Apaf-1 inh: 8; PAD4 FP conf: 20*

How did CCOc1cc(N2CCOCC2)c(OCC)cc1NC(=O)CSc1ncccc1C(=O)O do in these assays?
UCH37 inh: 1; PAD4 inh: 39*; Apaf-1 inh: -2; PAD4 FP conf: 2

What do the screens show for `COC(=O)C1=C(C)N(Cc2ccccc2)C(=NCC2CC2)N[C@H]1c1ccccc1`?
UCH37 inh: 2; PAD4 inh: -7; Apaf-1 inh: 38

Results for Cc1ccccc1-n1c(SCC(=O)NN=Cc2c(C)nn(-c3ccccc3)c2C)nc2ccccc2c1=O ?
UCH37 inh: 4

What do the screens show for `O=Cc1ccc(Sc2nnc(-c3ccccc3)o2)c([N+](=O)[O-])c1`?
UCH37 inh: 8; PAD4 inh: 24*; PP5 inh: 1; GSTO1 inh: 23; Fh CTSL1 inh: 0; Apaf-1 inh: 18; PAD4 FP conf: 24*
